# Assay results taken from ChEMBL document CHEMBL1128510, “Potent inhibitors of acyl-CoA:cholesterol acyltransferase. Structure-activity relationships of novel N-(4-oxochroman-8-yl)amides” (J Med Chem, 1995).
# Assays:
# [1] = Inhibition of rabbit small-intestinal Acyl coenzyme A:cholesterol acyltransferase 1; set-up: species or system Oryctolagus cuniculus
# How it was run: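 Source: intestinal mucosa microsomes from cholesterol-fed Japanese white rabbits. Mucosa homogenized in 40 mM phosphate pH 7.4 with 30 mM EDTA, 50 mM KCl and 0.1 M sucrose; spun 10000g for 30 min, then 105000g for 1 h, at 4 °C.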
# [2] = tested on: Rattus norvegicus; assay: Serum total cholesterol-lowering activity in the cholesterol-fed rats expressed as the ratio of the observed reduction to the difference between the control and normal levels 100 (10 mg/kg po); assay type: functional
# How it was run: (§1)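 Male Wistar rats (8–9 weeks, 200 g, n = 6/group) on normal chow for 7 days, then a 2% cholesterol/1% cholic acid/12% coconut oil diet for 3 days. Compound in 0.5% methyl cellulose given orally once daily for 3 days at the listed dose; controls got vehicle. After a 16 h fast, aortic blood taken; serum cholesterol measured enzymatically. % change = (A−B)/(B−C)×100, with B = control and C = normal-diet rats.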
# [3] = tested on: Rattus norvegicus; assay: Serum total cholesterol-lowering activity in the cholesterol-fed rat expressed as the ratio of the observed reduction to the difference between the control and normal levels 100 (0.1 mg/kg po); assay type: functional; how it was run: as §1
# [4] = tested on: Rattus norvegicus; assay: Serum total cholesterol-lowering activity in the cholesterol-fed rat expressed as the ratio of the observed reduction to the difference between the control and normal levels 100 (0.3 mg/kg, po); assay type: functional; how it was run: as §1
# [5] = species: Rattus norvegicus; assay: IC50 is the concentration that inhibits 50% of the enzyme activity was evaluated by measuring the ability to inhibit acetyl-LDL-induced cholesteryl ester accumulation in rat peritoneal macrophages.; assay type: functional
# How it was run: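 Peritoneal macrophages from nonstimulated male Wistar rats (250–300 g), 3 × 10^6 per dish in 10% FBS-DMEM, adhered 2 h at 37 °C in 5% CO2. Washed in 3% BSA-DMEM, then incubated 16 h with 25 µg/mL acetylated human LDL, [14C]oleate-BSA and compound. Lipids extracted in hexane–2-propanol with [3H]cholesteryl oleate recovery standard. Cholesteryl oleate isolated by TLC and counted; IC50 determined for ester accumulation.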
# [6] = Ability to inhibit rabbit liver Acyl coenzyme A:cholesterol acyltransferase 1; set-up: species or system Oryctolagus cuniculus
# How it was run: (§2)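 Liver microsomes from Japanese white rabbits, prepared in 0.154 M phosphate buffer pH 7.4 with 40 mM NaF. Assay mix: 36 μM BSA, 2 mM DTT, 0.5 mg/mL microsomes, sonicated liposomes (PC:PS:cholesterol 3:1:8, 8 mg/mL cholesterol). Compound added as 1% (v/v) DMSO solution, preincubated 3 min at 37 °C. Reaction started with 43 μM [14C]oleoyl-CoA, 10 min at 37 °C. Cholesteryl oleate radioactivity measured; IC50 determined.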
# [7] = tested on: Rattus norvegicus; assay: Serum total cholesterol-lowering activity in the cholesterol-fed rats expressed as the ratio of the observed reduction to the difference between the control and normal levels 100 (3 mg/kg po); assay type: functional; how it was run: as §1
# [8] = Ability to inhibit rabbit liver Acyl coenzyme A:cholesterol acyltransferase 1.; set-up: species or system Oryctolagus cuniculus; how it was run: as §2
# [9] = tested on: Rattus norvegicus; assay: Serum total cholesterol-lowering activity in the cholesterol-fed rats expressed as the ratio of the observed reduction to the difference between the control and normal levels 100. (0.3 mg/kg, po); assay type: functional; how it was run: as §1
# [10] = tested on: Rattus norvegicus; assay: Serum total cholesterol-lowering activity in the cholesterol-fed rats expressed as the ratio of the observed reduction to the difference between the control and normal levels 100 (0.1 mg/kg po); assay type: functional; settings: in the assay text read “1 mg/kg po” for “0.1 mg/kg po”; how it was run: as §1
# [11] = tested on: Rattus norvegicus; assay: Serum total cholesterol-lowering activity in the cholesterol-fed rats expressed as the ratio of the observed reduction to the difference between the control and normal levels 100 (0.3 mg/kg po); assay type: functional; how it was run: as §1
# [12] = tested on: Rattus norvegicus; assay: Serum total cholesterol-lowering activity in the cholesterol-fed rat expressed as the ratio of the observed reduction to the difference between the control and normal levels 100 (3 mg/kg po); assay type: functional; how it was run: as §1
SMILES,IC50 [1] [µM],also measured
CCCCCCCCCCCCC(C)(C)C(=O)Nc1c(OC)ccc2c1OCCC2=O,0.0075,–
CCCCCCCCCCOc1ccc2c(c1NC(=O)C(C)(C)CCCCCCOc1ccc(Cl)cc1)OCCC2=O,0.14,–
Cc1ccc2c(c1NC(=O)c1ccccc1)OCCC2=O,> 1,–
COc1ccc2c(c1NC(=O)C(C)(C)CCCCCCc1ccccc1)OCCC2=O,0.044,–
Cc1ccc2c(=O)ccoc2c1NC(=O)C(C)(C)CCCCCOc1ccc(Cl)cc1,> 0.5,–
CCCCCCCCCCOc1cc(C)c(C(=O)Nc2c(OC)ccc3c2OCCC3=O)c(C)c1,> 0.2,–
CCCCCCOc1ccc(CCCC(C)(C)C(=O)Nc2c(OC)ccc3c2OCCC3=O)cc1,0.016,Change [7]: -65%
CC(C)(C)C(=O)Nc1c(OCCCCCCc2ccccc2)ccc2c1OCCC2=O,0.024,–
COc1ccc2c(c1NC(=O)c1ccc(OCCCCCCOCC(C)C)cc1)OCCC2=O,0.04,–
Cc1ccc2c(c1NC(=O)C(C)(C)Cc1ccccc1)OCCC2=O,> 1,–
CCCCCCCCCCC(C)(C)C(=O)Nc1c2c(cc([N+](=O)[O-])c1OC)C(=O)CCO2,0.034,–
CCCOCCCCCCC(C)(C)C(=O)Nc1c(OC)ccc2c1OCCC2=O,0.03,–
CCCCCCCCCCOc1ccc(C(=O)Nc2c(OC)ccc3c2OCCC3=O)cc1,0.012,–
CCCc1ccc(CCCC(C)(C)C(=O)Nc2c(OC)ccc3c2OCCC3=O)cc1,0.027,Change [10]: -54%
COc1ccc2c(c1NC(=O)C(C)(C)CCCCCCOc1ccc(Cl)cc1)OCCC2=O,0.064,Change [11]: -53%; Change [9]: -53%
CCCCCCCCCCC1(C(=O)Nc2c(C)ccc3c2NCCC3=O)CCCC1,0.43,–
Cc1ccc2c(c1NC(=O)C(C)(C)CCCCOc1ccc(Cl)cc1)OCCC2=O,0.51,–
CCCCCCCCCCC(C)(C)C(=O)Nc1c(OCCC)ccc2c1OCCC2=O,0.014,–
CCCCCCCCCCOc1ccc2c(c1NC(C)=O)OCCC2=O,0.3,–
CCCCCCCCCCOc1ccc2c(c1NC(=O)c1ccc(OCCCCCCOc3ccc(Cl)cc3)cc1)OCCC2=O,0.54,–
CCCCCCCCCCC(C)(C)C(=O)Nc1c(OC)cc(OC)cc1OC [CL-976],0.14,Change [12]: -50%; IC50 [5]: 3.8 µM; IC50 [6]: 0.149 µM

# Further lines, with some results ahead:
IC50 [1] [µM],SMILES,also measured
0.4,Cc1cc(C)c2c(c1NC(=O)C(C)(C)CCCCCOc1ccc(Cl)cc1)OCCC2=O,–
0.47,Cc1ccc2c(c1NC(=O)C(C)(C)CCCCCOc1ccc(Cl)cc1)OCCC2=O,Change [2]: -53%
0.15,CCCCCCCCCCC(C)(C)C(=O)Nc1c(Cl)ccc2c1OCCC2=O,–
0.026,COc1ccc2c(c1NC(=O)C(C)(C)CCCCCCOCC(C)C)OCCC2=O,–
0.17,CCCCCCCCCCC1(C(=O)Nc2c(C)ccc3c2OCCC3=O)CCCC1,–
0.017,COc1ccc2c(c1NC(=O)C(C)(C)CCCc1ccc(CC(C)C)cc1)OCCC2=O,–
0.077,CCCCCCCCCCC(C)(C)C(=O)Nc1c(OC)ccc2c(=O)ccoc12,–
0.013,CCCCCCCCCCC(C)(C)C(=O)Nc1c(OC)ccc2c1OCCC2=O,Change [3]: -61%; Change [4]: -66%; IC50 [5]: 0.16 µM; IC50 [6]: 0.016 µM
0.18,CCCCCCCCCCC(C)(C)C(=O)Nc1c(OC)ccc2c1OCCC2,–
0.78,CCCCCCCCCCC(C)(C)C(=O)Nc1c(OC)ccc2c(=O)cc(CC)oc12,–
0.21,CCCCCCCCCCC(C)(C)C(=O)Nc1c(C)ccc2c1OCCC2=O,–
0.026,COc1ccc2c(c1NC(=O)c1ccc(OCCCCCCOc3ccc(Cl)cc3)cc1)OCCC2=O,IC50 [8]: 0.059 µM; Change [7]: -79%; Change [9]: -56%; IC50 [5]: 0.22 µM
> 1,COc1ccc(C(=O)Nc2c(C)ccc3c2OCCC3=O)cc1,–
0.18,COc1ccc2c(c1NC(=O)C(C)(C)CCCCCCOc1ccc(Cl)cc1)C(=O)CCO2,–
0.85,CCCCCCCCCCOc1ccc2c(c1NC(=O)C(C)(C)CCCCCCCCCC)OCCC2=O,–
> 0.2,CCCCCCCCCCC(C)(C)C(=O)Nc1c2c(cc(N(C)C)c1OC)C(=O)CCO2,–
> 0.1,CCCCCCCCCCOc1ccc(C(=O)Nc2c(OCCCCCCCCCC)ccc3c2OCCC3=O)cc1,–
0.043,COc1ccc(OCCCCOc2ccc3c(c2NC(=O)C(C)(C)C)OCCC3=O)cc1,–
0.049,CCCCCCCCCCC(C)(C)C(=O)Nc1c(OC)c(NC)cc2c1OCCC2=O,–
0.031,CCCCCCCCC(C)(C)C(=O)Nc1c(OC)ccc2c1OCCC2=O,–
0.014,CCCCCCCCCCOc1ccc2c(c1NC(=O)C(C)(C)C)OCCC2=O,Change [4]: -45%; IC50 [5]: 0.13 µM; IC50 [6]: 0.022 µM
0.13,CCCCCCCCCCOc1ccc2c(=O)ccoc2c1NC(=O)C(C)(C)C,–
